Source: ChEMBL document CHEMBL1142138, “Development of a novel dicistronic reporter-selectable hepatitis C virus replicon suitable for high-throughput inhibitor screening” (Antimicrob Agents Chemother, 2007)

Assays:
[1] = target: RNA-directed RNA polymerase (Hepacivirus hominis, UniProt O39930); assay: Inhibition of recombinant HCV 1b BK NS5B polymerase by primer/template-directed transcription assay; parameters: species or system Hepatitis C virus subtype 1b
Procedure, shortened: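 Recombinant genotype 1b (strain BK) NS5B with biotin-dG12 primer (5 pmol) and poly(rC)300 template (0.5 pmol). Enzyme-started, 30 min at 30°C, EDTA stop, DEAE filter capture, scintillation counting. Final DMSO 1%. IC50 fitted from triplicate cpm.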

Hepatitis C virus [2] = assay: Antiviral activity against HCV 1b con1 in dual-reporter HCV replicon Huh7 cells by measuring hRLuc reporter activity after 72 hrs; format: functional, organism-based, Hepacivirus hominis; conditions: genotype 1b con1, Huh-7, 72 h
Procedure, shortened: (§1)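 Replicon cells seeded at 2 x 10^4/well in DMEM without selection antibiotics. Eight threefold serial compound dilutions added, final 320 to 0.1 µM (IFN 10 to 0.003 IU/ml). After 3 days at 37°C, medium removed and hRLuc activity read with a dual-luciferase reporter kit. Percent inhibition was taken relative to compound-free control and EC50 derived.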

[3] = Cytotoxicity against dual-reporter HCV replicon Huh7 cells by measuring FLuc reporter activity after 72 hrs; format: cell-based, Huh-7; conditions: human
Procedure, shortened: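 DDR cells carry a nuclear FLuc reporter. They were seeded at 2 x 10^4/well without selection antibiotics and given eight threefold compound dilutions, final 320 to 0.1 µM. After 3 days, medium was removed and FLuc read with a dual-luciferase kit. Percent inhibition was calculated versus compound-free control.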

[4] = Cytotoxicity against dual-reporter HCV replicon Huh7 cells by measuring XTT end points after 72 hrs; format: cell-based, Huh-7; conditions: human
Procedure, shortened: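 Cells were seeded at 2 x 10^4/well without selection antibiotics and exposed to eight threefold dilutions, final 320 to 0.1 µM, for 3 days. XTT (final 200 µg/ml) and phenazine methosulfate (final 1 mM) were then added. After 4 h, formazan was read at 450 nm against a 650 nm reference, and percent inhibition calculated versus control.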

[5] = Selectivity index, CC50 for dual-reporter HCV replicon Huh7 cells to EC50 against HCV 1 in dual-reporter HCV replicon Huh7 cells; format: functional, Huh-7
Procedure, shortened: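 Dual-reporter replicon cells: hRLuc from the replicon, FLuc in the nucleus. Seeded at 2 x 10^4/well without selection antibiotics, then eight threefold compound dilutions (final 320 to 0.1 µM). After 3 days, XTT/PMS for 4 h read at 450/650 nm, then FLuc and hRLuc luminescence. Percent inhibition calculated from the luciferase and XTT signals. Index = CC50/EC50.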

Hepatitis C virus [6] = assay: Antiviral activity against HCV 1b con1 in dicistronic reporter selectable HCV replicon Huh7 cells assessed as inhibition of HCV RNA after 72 hrs by RT-PCR; format: functional, organism-based, Hepacivirus hominis; conditions: genotype 1b con1, Huh-7, 72 h
Procedure, shortened: (§2)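 Cells were then PBS-washed and total RNA extracted. HCV RNA and GAPDH mRNA were quantified by TaqMan RT-PCR against standard curves, and HCV was normalized to GAPDH at each concentration. Percent inhibition was computed versus DMSO-treated wells, giving EC50. Reactions were also run without reverse transcriptase.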

Hepatitis C virus [7] = assay: Antiviral activity against HCV 1b con1 in HCV 1b in dicistronic reporter selectable HCV replicon Huh7 cells by measuring hRLuc reporter activity after 72 hrs; format: functional, organism-based, Hepacivirus hominis; conditions: genotype 1b con1, Huh-7, 72 h; procedure, shortened: as §1
Hepatitis C virus [8] = assay: Antiviral activity against HCV 1b con1 in dual-reporter HCV replicon Huh7 cells assessed as inhibition of HCV RNA after 72 hrs by RT-PCR; format: functional, organism-based, Hepacivirus hominis; conditions: genotype 1b con1, Huh-7, 72 h; procedure, shortened: as §2

Chain of RNA-directed RNA polymerase (O39930 whole entry): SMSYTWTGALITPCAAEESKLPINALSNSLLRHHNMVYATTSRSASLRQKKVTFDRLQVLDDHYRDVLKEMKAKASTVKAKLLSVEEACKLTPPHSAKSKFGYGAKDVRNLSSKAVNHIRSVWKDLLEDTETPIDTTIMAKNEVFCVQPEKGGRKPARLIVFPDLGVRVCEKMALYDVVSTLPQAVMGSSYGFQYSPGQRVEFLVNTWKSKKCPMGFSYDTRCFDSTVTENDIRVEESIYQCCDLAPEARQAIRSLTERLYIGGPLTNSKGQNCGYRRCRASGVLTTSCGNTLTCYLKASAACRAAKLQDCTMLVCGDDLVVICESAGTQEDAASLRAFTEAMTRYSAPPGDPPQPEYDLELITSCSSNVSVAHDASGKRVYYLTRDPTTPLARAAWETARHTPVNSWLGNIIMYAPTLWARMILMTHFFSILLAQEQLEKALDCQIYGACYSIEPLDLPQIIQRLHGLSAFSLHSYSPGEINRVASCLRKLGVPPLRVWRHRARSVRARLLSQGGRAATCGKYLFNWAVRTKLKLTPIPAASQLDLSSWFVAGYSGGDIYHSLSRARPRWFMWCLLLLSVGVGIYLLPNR

| IC50 [1] [µM] | EC50 (Hepatitis C virus [2]) [µM] | EC50 (Hepatitis C virus [6]) [µM] | EC50 (Hepatitis C virus [7]) [µM] | EC50 (Hepatitis C virus [8]) [µM] | SMILES | CC50 at 72 h [3] [µM] | CC50 at 72 h [4] [µM] | Selectivity index [5] |
| --- | --- | --- | --- | --- | --- | --- | --- | --- |
| 0.014 | 1.7 | 2.4 | 3.3 | 3.2 | COc1cc(OC)c(CCC2(C3CCCC3)CC(O)=C(Sc3nc4nc(C)cc(C)n4n3)C(=O)O2)cc1Cl (stereo unspecified) | > 320 | > 320 | >188.2 |
|  | 115 |  |  |  | Cc1cc(SC2=C(O)OC(CCc3ccc(O)cc3)(C3CCCC3)CC2=O)c(C(C)(C)C)cc1N (stereo unspecified) | 116 | 242 | 0.9 |

| SMILES | IC50 [1] [µM] | EC50 (Hepatitis C virus [2]) [µM] | EC50 (Hepatitis C virus [6]) [µM] | EC50 (Hepatitis C virus [7]) [µM] | EC50 (Hepatitis C virus [8]) [µM] | CC50 at 72 h [3] [µM] | CC50 at 72 h [4] [µM] | Selectivity index [5] |
| --- | --- | --- | --- | --- | --- | --- | --- | --- |
| OC[C@H]1O[C@@H](n2cnc3cc(Cl)c(Cl)cc32)[C@H](O)[C@@H]1O [DICHLORORIBOBENZIMIDAZOLE] |  | 34.1 |  |  |  | 60.7 | 40.4 | 0.7 |
